Source: ChEMBL document CHEMBL1154093, “New azoles with potent antifungal activity: design, synthesis and molecular docking” (2009)
In brackets after ≈: the same amount, converted by molar mass. Activity calls are given as the source filed them. The calls are words filed in the database; no cut-off is given here.

What was measured:
Candida parapsilosis = experiment: Antifungal activity against Candida parapsilosis after 24 hrs by serial dilution method; assay type: functional, organism-based
Outline: (§1)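 NCCLS broth microdilution in RPMI 1640 buffered with 0.165 M MOPS, with strains from ATCC or clinical isolates. Compounds were dissolved in DMSO and serially diluted in medium. Yeasts were incubated at 35 °C and read at 24 h for Candida or 72 h for C. neoformans. MIC was the lowest concentration giving ≥80% turbidity inhibition versus the growth control.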

Aspergillus fumigatus = experiment: Antifungal activity against Aspergillus fumigatus after 7 days by serial dilution method; assay type: functional; conditions: 168 h
Outline: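 Filamentous fungus (ATCC or clinical isolate) was tested by NCCLS microdilution in MOPS-buffered (0.165 M) RPMI 1640. Compounds were dissolved in DMSO and serially diluted in medium, and growth was scored at 7 days. MIC was the lowest concentration producing ≥80% inhibition of turbidity compared with the untreated control.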

Candida albicans [1] = experiment: Antifungal activity against Candida albicans after 24 hrs by serial dilution method; assay type: functional; outline: as §1
Candida tropicalis = experiment: Antifungal activity against Candida tropicalis after 24 hrs by serial dilution method; assay type: functional; outline: as §1
Candida albicans [2] = experiment: Antifungal activity against multidrug-resistant Candida albicans after 24 hrs by serial dilution method; assay type: functional
Outline: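 Broth serial dilution in 96-well plates per NCCLS recommendations; RPMI 1640 buffered with 0.165 M MOPS as medium. Compounds dissolved in DMSO, serially diluted in growth medium. Strains from ATCC or clinical isolates. Yeasts incubated at 35 °C, read at 24 h for Candida. MIC = lowest concentration giving turbidity at or below 80% inhibition versus growth control.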

Trichophyton rubrum = experiment: Antifungal activity against Trichophyton rubrum after 7 days by serial dilution method; assay type: functional; conditions: 168 h
Outline: (§2)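 Dermatophytes (ATCC or clinical isolates) were tested by NCCLS serial dilution in RPMI 1640 with 0.165 M MOPS, incubated at 28 °C and read at 7 days. Compounds were taken up in DMSO and diluted in medium. MIC was the lowest concentration reducing turbidity by at least 80% relative to the drug-free growth control.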

Nannizzia gypsea = experiment: Antifungal activity against Microsporum gypseum after 7 days by serial dilution method; assay type: functional; conditions: 168 h; outline: as §2
Cryptococcus neoformans = experiment: Antifungal activity against Cryptococcus neoformans after 72 hrs by serial dilution method; assay type: functional; outline: as §1

| SMILES | Activity (Candida parapsilosis) | MIC80 (Aspergillus fumigatus) | MIC80 (Candida albicans [1]) | MIC80 (Candida tropicalis) | MIC80 (Candida albicans [2]) | MIC80 (Trichophyton rubrum) | MIC80 (Nannizzia gypsea) | MIC80 (Cryptococcus neoformans) |
| --- | --- | --- | --- | --- | --- | --- | --- | --- |
| OC(CN1CCN(CCCOc2ccccc2)CC1)(Cn1cncn1)c1ccc(F)cc1F (racemic) | Active | 32 µg/mL (≈ 69.9 µM) | 0.0156 µg/mL (≈ 0.0341 µM) | 0.0625 µg/mL (≈ 0.137 µM) | 64 µg/mL (≈ 140 µM) | 0.25 µg/mL (≈ 0.546 µM) | 4 µg/mL (≈ 8.74 µM) | 1 µg/mL (≈ 2.19 µM) |
| Nc1ccccc1OCCCN1CCN(CC(O)(Cn2cncn2)c2ccc(F)cc2F)CC1 (racemic) | Active | 64 µg/mL (≈ 135 µM) | 0.25 µg/mL (≈ 0.529 µM) | 0.25 µg/mL (≈ 0.529 µM) | 0.5 µg/mL (≈ 1.06 µM) | 1 µg/mL (≈ 2.12 µM) | 16 µg/mL (≈ 33.9 µM) | 4 µg/mL (≈ 8.46 µM) |
| OC(CN1CCN(CCCOc2cccc(Br)c2)CC1)(Cn1cncn1)c1ccc(F)cc1F (racemic) | Active | 4 µg/mL (≈ 7.46 µM) | 0.0156 µg/mL (≈ 0.0291 µM) | 0.0156 µg/mL (≈ 0.0291 µM) | 16 µg/mL (≈ 29.8 µM) | 0.0625 µg/mL (≈ 0.117 µM) | 0.25 µg/mL (≈ 0.466 µM) | 0.25 µg/mL (≈ 0.466 µM) |
| O=[N+]([O-])c1cccc(OCCCN2CCN(CC(O)(Cn3cncn3)c3ccc(F)cc3F)CC2)c1 (racemic) | Active | 32 µg/mL (≈ 63.7 µM) | 0.0625 µg/mL (≈ 0.124 µM) | 0.0156 µg/mL (≈ 0.031 µM) | 0.25 µg/mL (≈ 0.497 µM) | 0.0625 µg/mL (≈ 0.124 µM) | 0.25 µg/mL (≈ 0.497 µM) | 0.25 µg/mL (≈ 0.497 µM) |
| OC(CN1CCN(CCCCCOc2ccccc2)CC1)(Cn1cncn1)c1ccc(F)cc1F (racemic) | Active | 32 µg/mL (≈ 65.9 µM) | 0.0625 µg/mL (≈ 0.129 µM) | 0.0625 µg/mL (≈ 0.129 µM) | 4 µg/mL (≈ 8.24 µM) | 0.25 µg/mL (≈ 0.515 µM) | 4 µg/mL (≈ 8.24 µM) | 1 µg/mL (≈ 2.06 µM) |
| CC(C)(C)c1ccc(OCCCN2CCN(CC(O)(Cn3cncn3)c3ccc(F)cc3F)CC2)cc1 (racemic) | Active | 2 µg/mL (≈ 3.89 µM) | 0.0156 µg/mL (≈ 0.0304 µM) | 0.0156 µg/mL (≈ 0.0304 µM) | 0.125 µg/mL (≈ 0.243 µM) | 0.0156 µg/mL (≈ 0.0304 µM) | 0.0625 µg/mL (≈ 0.122 µM) | 0.0625 µg/mL (≈ 0.122 µM) |
| Nc1ccc(OCCCN2CCN(CC(O)(Cn3cncn3)c3ccc(F)cc3F)CC2)cc1 (racemic) | Active | 64 µg/mL (≈ 135 µM) | 0.25 µg/mL (≈ 0.529 µM) | 1 µg/mL (≈ 2.12 µM) | 0.25 µg/mL (≈ 0.529 µM) | 4 µg/mL (≈ 8.46 µM) | 16 µg/mL (≈ 33.9 µM) | 4 µg/mL (≈ 8.46 µM) |
| O=C(Nc1ccc(OCCCN2CCN(CC(O)(Cn3cncn3)c3ccc(F)cc3F)CC2)cc1)c1ccccc1 (racemic) | Active | > 64 µg/mL | 0.25 µg/mL (≈ 0.434 µM) | 1 µg/mL (≈ 1.73 µM) | 0.5 µg/mL (≈ 0.867 µM) | 16 µg/mL (≈ 27.7 µM) | 64 µg/mL (≈ 111 µM) | 16 µg/mL (≈ 27.7 µM) |
| OC(CN1CCN(CCCOc2ccc(Br)cc2)CC1)(Cn1cncn1)c1ccc(F)cc1F (racemic) | Active | 1 µg/mL (≈ 1.86 µM) | 0.0156 µg/mL (≈ 0.0291 µM) | 0.0156 µg/mL (≈ 0.0291 µM) | 0.25 µg/mL (≈ 0.466 µM) | 0.0625 µg/mL (≈ 0.117 µM) | 0.25 µg/mL (≈ 0.466 µM) | 0.25 µg/mL (≈ 0.466 µM) |
| O=[N+]([O-])c1ccc(OCCCN2CCN(CC(O)(Cn3cncn3)c3ccc(F)cc3F)CC2)cc1 (racemic) | Active | 32 µg/mL (≈ 63.7 µM) | 0.0625 µg/mL (≈ 0.124 µM) | 0.0625 µg/mL (≈ 0.124 µM) | 0.125 µg/mL (≈ 0.249 µM) | 0.0625 µg/mL (≈ 0.124 µM) | 1 µg/mL (≈ 1.99 µM) | 0.25 µg/mL (≈ 0.497 µM) |
| OC(CN1CCN(CCCOc2ccccc2Cl)CC1)(Cn1cncn1)c1ccc(F)cc1F (racemic) | Active | 32 µg/mL (≈ 65 µM) | 0.0625 µg/mL (≈ 0.127 µM) | 0.0625 µg/mL (≈ 0.127 µM) | 16 µg/mL (≈ 32.5 µM) | 0.25 µg/mL (≈ 0.508 µM) | 1 µg/mL (≈ 2.03 µM) | 1 µg/mL (≈ 2.03 µM) |
| OC(CN1CCN(CCCOc2ccc(OCc3ccccc3)cc2)CC1)(Cn1cncn1)c1ccc(F)cc1F (racemic) | Active | 2 µg/mL (≈ 3.55 µM) | 0.0625 µg/mL (≈ 0.111 µM) | 0.0625 µg/mL (≈ 0.111 µM) | 32 µg/mL (≈ 56.8 µM) | 0.0625 µg/mL (≈ 0.111 µM) | 0.0625 µg/mL (≈ 0.111 µM) | 0.25 µg/mL (≈ 0.444 µM) |
